Assay results from the array DNA melting data of Ke et al. (doi:10.1101/2024.01.08.574731).

What was measured:
[1] = folding enthalpy; higher = less favourable; fluorescence melt of hairpins on a sequencing array, two-state fit; settings: sodium 0.088 M
Method in brief: (§1)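 Folding enthalpy and melting temperature were estimated with bootstrapped two-state fits and combined across four replicates by inverse-variance weighting, with fitted temperatures raised by 9.35 °C to match UV melts. The data were Cy3 fluorescence of library hairpins, with annealed Cy3 and quencher oligos, on a sequenced MiSeq flow cell in 50 mM Na-HEPES pH 8.0, 25 mM NaCl, imaged in 2.5 °C steps up to 60 °C and normalised to pre-quench Cy3 and control constructs.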

[2] = melting temperature; fluorescence melt of hairpins on a sequencing array, two-state fit, raised by 9.35 °C to match UV melts; settings: sodium 0.088 M
Method in brief: as §1

Row | Sequence | folding enthalpy [1] [kcal/mol] | Tm [2] [°C]
1 | GCAGACGAAAGTCTGTGC ((((((....)))..))) | -22.2 | 61.3
2 | GTTTTAGGAAACTAGAAC (((.(((....))).))) | -11.5 | 27.9
3 | GTCTAGAAATAGAC (((((....))))) | -14.9 | 40.5
4 | GATCTCTTCGGAGATC ((((((....)))))) | -42.6 | 54.5
5 | GCTGGGCGAAAGCGGAGC (((..((....))..))) | -17.2 | 44.1
6 | GTTCGCACGAAAGTGAAC (((..(((....)))))) | -16.3 | 39
7 | GATCGTGCTACGATC ((((((...)))))) | -41 | 57.3
8 | GATCGGATCACCGATC ((((((....)))))) | -34 | 57.5
9 | GACGGGGGAAACCCCATC ((.((((....)))).)) | -14.7 | 37
10 | GATCACCCGGGTGATC ((((((....)))))) | -51.9 | 59
11 | GTTCTAGAAATAGAAC ((((((....)))))) | -28.4 | 41.1
12 | GGTGTTGGAAACGACACC (((((.(....).))))) | -50.3 | 54.3
13 | GGAAACGGAAACGCTTCC ((((.((....)).)))) | -34.1 | 43.4
14 | GTCACGGGAAACCATGAC ((((.((....)).)))) | -29.9 | 41.7
15 | CGGTGCGGAAACGCCCCG (((.(((....))).))) | -28.6 | 53.9
16 | GATCCCAGATGGGATC ((((((....)))))) | -34.1 | 57.6
17 | GCATAGCGAAAGCGAGGC ((.(.((....)).).)) | -13.3 | 54.4
18 | GAGGAGGGAAACTTCCTC (((((.(....).))))) | -25.6 | 41.9
19 | GCATCATCGAAAGATTGC (((..(((....)))))) | -19.8 | 30.8
20 | GTCGGCCCGAAAGGGGAC (((..(((....)))))) | -12.6 | 43.3
21 | GTATTGGGAAACCAATGC (.(((((....))))).) | -26.9 | 44.3
22 | GTGATCGCGAAAGCGCAC (((..(((....)))))) | -12.6 | 35.6
23 | GCAGGAGGAAACTCCTAC (.(((((....))))).) | -15.2 | 37.8

Row | Sequence | folding enthalpy [1] [kcal/mol] | Tm [2] [°C]
24 | GCTCATCGAAAGATCAGC (((.(((....))).))) | -29.6 | 34.7
25 | GGTGTAGGAAACTACGCC ((.((((....)))).)) | -43.2 | 52.3
26 | GATCTTCTGCAAGATC ((((((....)))))) | -22 | 42.9
27 | GGTTACCGAAAGGTCACC (((.(((....))).))) | -27.7 | 49.1
28 | GACTGGGGAAACCCGGTC (((.(((....))).))) | -41.7 | 54.1
29 | GATCTAACCTAGATC ((((((...)))))) | -29 | 38.1
30 | GGCTCTGGAAACAGAACC ((.((((....)))).)) | -35.1 | 42.3
31 | GCATGGACGAAAGTCTGC (((..(((....)))))) | -19.1 | 43
32 | GCTTGGCGAAAGCCGCGC ((..(((....)))..)) | -15.6 | 57.6
33 | GAATGCGAAAGCATATTC ((((((....)))..))) | -11.6 | 33
34 | GCTGTCGGAAACGGTAGC (((..((....))..))) | -28.9 | 41.8
35 | CTGATGAAAATCAG (((((....))))) | -22 | 43.4
36 | GCTACGCGAAAGCATCGC ((.(.((....)).).)) | -9.49 | 30.7
37 | GAAGAACGAAAGTTGTTC (((.(((....))).))) | -32.7 | 41.4
38 | GATCGAGCTATCGATC ((((((....)))))) | -43.4 | 58.4
39 | GACTGCGGAAACACAGTC (((((.(....).))))) | -26.8 | 47.4
40 | GATCGTGTGACGATC ((((((...)))))) | -40.1 | 54.7
41 | GCTATCGAAAGATAGC ((((((....)))))) | -39 | 66.4
42 | GCGAACTTTCGC ((((....)))) | -20 | 51.1
43 | GATCAAAGATTTGATC ((((((....)))))) | -31.8 | 43.6
44 | GCGGTACGAAAGTAACGC (((.(((....))).))) | -38.8 | 67.7
45 | GATCGTCTTGACGATC ((((((....)))))) | -35.9 | 66.3
46 | GATACAGGAAACTGCATC (((.(((....))).))) | -28.4 | 33.6
